Source: PubChem (several laboratories)
Sampled rows, rich in hits. Any-hit rate of the full collection: about 3.2%.
MEKK2mut PB1 HTS = signal of MEK5 binding to mutant human MEKK2 PB1 domain | 0.35% of 290,000 active | bead flow cytometry, Alexa488-MEK5 binding to MEKK2 mutant | percent response, % at 10 µM; in the data active = percent response above about 24%, passing the limit was not always enough
MEKK3 PB1 HTS = MEKK3-MEK5 PB1 interaction, increase or decrease; Q99759; bead-based flow cytometry, Alexa488-MEK5 binding to MEKK3; actives lie on both sides; 0 = blocked by unlabeled MEK5, 100 = vehicle; binding response (% of control), % at 10 µM; 1.4% of 290,000 active;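 active = binding response more than 3 SD above or below the average of its plate-row segment, actives on both sides; inconclusive = wells at one plate position flagged as instrument error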;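 note: Alexa488 bead fluorescence after subtracting the streptavidin-only scavenger bead signal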
Target sequence (Q99759 whole entry, looked up): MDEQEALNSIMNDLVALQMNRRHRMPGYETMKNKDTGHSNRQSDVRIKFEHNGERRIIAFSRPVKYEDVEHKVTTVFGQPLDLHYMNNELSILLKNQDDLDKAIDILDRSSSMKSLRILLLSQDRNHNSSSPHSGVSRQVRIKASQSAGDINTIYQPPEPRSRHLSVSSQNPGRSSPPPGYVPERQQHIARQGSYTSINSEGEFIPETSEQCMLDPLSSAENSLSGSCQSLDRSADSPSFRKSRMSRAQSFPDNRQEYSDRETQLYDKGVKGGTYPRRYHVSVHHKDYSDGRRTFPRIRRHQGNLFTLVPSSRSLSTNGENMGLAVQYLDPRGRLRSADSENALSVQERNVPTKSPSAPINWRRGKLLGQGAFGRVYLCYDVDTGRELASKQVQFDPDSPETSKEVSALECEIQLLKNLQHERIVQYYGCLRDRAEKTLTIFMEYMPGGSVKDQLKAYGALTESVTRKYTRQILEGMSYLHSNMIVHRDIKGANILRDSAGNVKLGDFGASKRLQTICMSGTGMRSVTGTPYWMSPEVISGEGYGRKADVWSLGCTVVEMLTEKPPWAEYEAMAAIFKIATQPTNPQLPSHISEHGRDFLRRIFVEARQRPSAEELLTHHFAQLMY
DSG3 Ab inh = inhibitors of pemphigus antibody binding to human desmoglein-3 | P32926 | DSG3-coupled beads, scFv-anti-DSG3-GFP binding, flow cytometry; stronger effect = lower value | binding (percent of control), % at 10 µM | 0.48% of 310,000 active | AID 588358;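 active = binding more than 3 SD below its plate's average and above zero; inconclusive = below that plate limit but binding exactly zero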;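 note: hits lower antibody fragment binding to DSG3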
UBC13 polyUb = inhibitors of human UBC13 polyubiquitin chain formation. inhibition, % at 20 µM. TR-FRET. 0.47% of 330,000 active. P61088; in the data active = inhibition above about 45%, passing the limit was not always enough; inconclusive = no clear call, values can overlap the other calls
MEKK2 WT-MEK5 = raises or lowers MEK5 binding to wildtype human MEKK2 PB1 domain; 1.1% of 290,000 active; bead flow cytometry, Alexa488-MEK5 binding to MEKK2 WT; actives lie on both sides; binding response (% of control), % at 10 µM; AID 1531; Q9Y2U5; in the data active = binding response below about 67% or above about 130%; inconclusive = no clear call, values can overlap the other calls; inactive = in between
Apaf1 inhib = blocks human Apaf-1 apoptosome activity; reconstituted apoptosome caspase-3 activity, DEVD-Rh110 fluorescence; 0.71% of 330,000 active; O14727; AID 489030; inhibition, % at 20 µM; active = inhibition of at least 40% at 20 µM;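 note: plate controls were DMSO wells for no effect and DEVD-CHO caspase inhibitor wells for full effect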
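Medium: Hepes buffer, pH 7.5 / System: biochemical Apaf-1 apoptosome reconstitution / Measured by: Rh110 fluorescence, excitation 480 nm, emission 540 nm / Times: compound with Apaf-1, dATP, procaspase-3 30 min, then 50 min reaction, room temperature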
MEKK2wt confirm = raises or lowers MEK5 binding to wildtype human MEKK2, retest. shares compounds with MEKK3 PB1 HTS. bead flow cytometry, Alexa488-MEK5 binding to MEKK2 WT; actives lie on both sides. binding response (% of control), % at 10 µM. 2.4% of 5,900 active; in the data active = binding response below about 16% or above about 210%; inactive = in between
MEKK2mut-MEK5 = signal of MEK5 binding to mutant human MEKK2, retest | shares compounds with MEKK3 PB1 HTS | bead flow cytometry, Alexa488-MEK5 binding to MEKK2 mutant | percent response, % at 10 µM | 2% of 5,900 active | AID 1893; in the data active = percent response mostly above about 71%, no sharp cut-off; inactive = mostly below about 38%;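 note: higher means compound restores mutant binding toward wildtype level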
MEKK3-MEK5 inh = MEKK3-MEK5 PB1 inhibition, single concentration confirmation | bead flow cytometry, Alexa488-MEK5 binding to MEKK3; stronger effect = lower value | binding response (% of control), % at 10 µM | shares compounds with MEKK3 PB1 HTS | 1.8% of 5,900 active;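 active = binding response below 72% of control, or above a set upper limit, though filed actives all read lower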;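 note: 100% = DMSO only wells and 0% = binding blocked by excess unlabeled MEK5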
* hit, by the source's call; ? = inconclusive; nt = not tested or not shown; [ ] = another dose, or the depositor's remark.

SMILES | MEKK2mut PB1 HTS | MEKK3 PB1 HTS | DSG3 Ab inh | UBC13 polyUb | MEKK2 WT-MEK5 | Apaf1 inhib | MEKK2wt confirm | MEKK2mut-MEK5 | MEKK3-MEK5 inh
COc1ccc2[nH]c(=O)c(CN(C(=O)c3cccnc3)c3cc(C)ccc3C)cc2c1 | 1 | 96 | 101 | 4 | 98 | -21 | nt | nt | nt
COc1ccc(OC)c(NC(=O)Cn2cc(C=O)c3ccccc32)c1 | 1 | 103 | 108 | 20 | 97 | -1 | nt | nt | nt
Cc1ccc(C(=O)Sc2cccccc2=O)cc1 | -1 | 102 | 109 | -33 | 103 | 9 | nt | nt | nt
CCN(C(=O)COC(=O)CCC1CCCC1)c1c(N)n(Cc2ccccc2)c(=O)[nH]c1=O | nt | nt | 4 | 0 | nt | 5 | nt | nt | nt
CN(C)CCNC(=O)COc1ccc(C23CC4CC(CC(C4)C2)C3)cc1 | 14 | 98 | 88 | 37 | 151* | 26 | 124 | 7 | 103
C#CCOCCOCCOCCNc1nc(N2CCN(C(=O)[C@H](CCCCN)n3cc(CN)nn3)CC2)nc(N2CCN(C(=O)[C@H](CC(N)=O)n3cc(C(N)[C@H](C)CC)nn3)CC2)n1 (stereo partly drawn) | nt | nt | 106 | 37 | nt | 9 | nt | nt | nt
COc1cc(/C=C2/SC(=S)N(c3c(C)n(C)n(-c4ccccc4)c3=O)C2=O)ccc1O | -16 | 63 | 94 | -135 | 54 | 9 | nt | nt | nt
CN(CC(=O)Nc1cccc(F)c1)C(=O)c1cc(S(=O)(=O)N(C)C)ccc1N1CCCC1 | 3 | 106 | 97 | -9 | 107 | -5 | nt | nt | nt
O=C(NCc1ccco1)C1CC(c2ccc(Cl)c(Cl)c2)=NO1 (stereo not drawn) | -18 | 39*[inhibitor] | 97 | -4 | 42*[inhibitor] | 3 | 103 | 4 | 103
COc1ccc(-c2nc(C(=O)NCCCN3CCOCC3)cc3c2[nH]c2ccccc23)cc1OC | 15 | 105 | 105 | 30 | 137* | 33 | 150 | 24 | 110
COC(=O)CCCC1=CC2=C(c3ccccc3)C(=O)C(C)(OC(=O)C3CCCC3)C(=O)C2=CN1C(CO)CO (stereo not drawn) | 5 | 95 | 103 | -20 | 93 | 19 | nt | nt | nt
CCCN1C(=O)/C(=C/C=C2\N(CC)c3ccccc3C2(C)C)SC1=S | 151* | 68*[inhibitor] | 228 | -186 | 134 | 8 | 71 | -14 | 90
C=CCC1CCCCC1=C(C#N)c1ccccc1 (stereo not drawn) | nt | nt | 110 | nt | nt | nt | nt | nt | nt
CC(=O)Nc1ccc(S(=O)(=O)N[C@@H](C)C(=O)OCc2ccc(Cl)cc2)cc1 | 0 | 144* | 112 | 9 | 107 | 7 | 107 | 0 | 102
C[C@H]1CN([C@@H](C)CO)S(=O)(=O)c2ccc(Br)cc2O[C@H]1CN(C)C(=O)C1CCC1 | nt | nt | 109 | nt | nt | nt | nt | nt | nt
COC(=O)c1ccc(C(=O)Nc2ccc3c(c2)C(=O)NC3=O)cc1 | -5 | 60*[inhibitor] | 103 | 13 | 69*[inhibitor] | -11 | 79 | -11 | 83
CC(C)CN(C(=O)C1=COCCO1)c1c(N)n(Cc2ccccc2)c(=O)[nH]c1=O | nt | nt | 107 | nt | nt | nt | nt | nt | nt
COc1cccc(NC(=O)n2ncc3c(C)cccc32)c1 | 6 | 99 | 100 | 8 | 105 | 5 | nt | nt | nt
Cc1cc(N/N=C/c2ccccc2O)c2ccccc2n1 | 14 | 108 | 100 | 4 | 186* | 30 | 135 | 14 | 102
Cc1ccccc1N1C(=O)c2cccc3cccc(c23)C1=O | 26* | 106 | 116 | 1 | 107 | 2 | 104 | 2 | 106
CCCCOP(=O)(OCCCC)C(Nc1ccccc1)c1ccc2c(c1)OCO2 (stereo not drawn) | 1 | 144* | 126 | nt | 113 | nt | 99 | 0 | 102
COC(=O)c1[nH]c2ccccc2c1CN1CCOCC1 | 5 | 104 | 102 | -5 | 106 | 5 | nt | nt | nt
c1ccc(CN2CCC(Nc3nc(-c4cccs4)nc4ccccc34)CC2)cc1 | 27 | 116 | 105 | 25 | 188* | 21 | 173 | 40 | 112
Cc1ccc(/C=N/NC(=O)c2cccs2)o1 | 1 | 128* | nt | -17 | 110 | 0 | 104 | 8 | 103
CCc1ccc(Nc2n[n+](-c3ccccc3)c(-c3ccc(N(CC)CC)cc3)s2)cc1 | 277* | 101 | 342 | -52 | 65* | 36 | 164 | 50 | 94
SMILES | MEKK2mut PB1 HTS | MEKK3 PB1 HTS | DSG3 Ab inh | UBC13 polyUb | MEKK2 WT-MEK5 | Apaf1 inhib | MEKK2wt confirm | MEKK2mut-MEK5 | MEKK3-MEK5 inh
CC1(C)CC(CC(=O)Nc2ccccc2[N+](=O)[O-])C(=O)O1 (stereo not drawn) | 0 | 147* | 102 | 6 | 109 | -13 | 108 | 2 | 104
COCc1[nH][nH]c(=O)c1/C=N/N1CCOCC1 | -17 | 40*[inhibitor] | 105 | 1 | 56 | -3 | 104 | 5 | 107
Cc1c(NC(=O)CN2C(=O)NC(C)(c3ccccc3)C2=O)c(=O)n(-c2ccccc2)n1C (stereo not drawn) | 0 | 140* | 116 | -1 | 103 | -9 | 105 | 0 | 99
CCCNC(=O)COc1coc(CN2CCN(c3ccccc3OC)CC2)cc1=O | 5 | 104 | 101 | 2 | 108 | 6 | nt | nt | nt
Cc1ccc(NC(=O)NNS(=O)(=O)c2ccc(Br)cc2)cc1 | 9 | 104 | 92 | -2 | 108 | 3 | nt | nt | nt
O=C(/N=C1/c2ccccc2CN1c1ccccc1)Nc1ccccc1 | 1 | 138* | 105 | 12 | 109 | 10 | 102 | 4 | 103
O=C(NNC(=O)C1CC(c2cccnc2)=NO1)Nc1ccccc1F (stereo not drawn) | 95* | 105 | 99 | -6 | 31* | -5 | 98 | -1 | 97
Cc1nn(CC(C)C(=O)N2CCN(S(=O)(=O)c3ccc(Cl)cc3)CC2)c(C)c1C (stereo not drawn) | 2 | 101 | nt | 0 | 98 | 4 | nt | nt | nt
